{"source": "ChEMBL document CHEMBL3868612", "about": "“Discovery of a potent and selective ROMK inhibitor with improved pharmacokinetic properties based on an octahydropyrazino[2,1-c][1,4]oxazine scaffold” (Bioorg Med Chem Lett, 2016)", "key": {"Rattus norvegicus [1]": {"test_system": "Rattus norvegicus", "experiment": "Antihypertensive activity in […] rat model assessed as increase in diuresis at 30 mg/kg, po qd measured on day 1 post dose relative to control", "assay_type": "functional", "procedure,_shortened": "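Spontaneously hypertensive rats dosed orally once daily for 3 days at 3, 10 and 30 mg/kg (reference diuretic at 25 mg/kg); 24 h urine output on day 1 expressed as fold increase over vehicle-treated rats; n = 5 per group.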"}, "[2]": {"target": "Voltage-gated inwardly rectifying potassium channel KCNH2 (Homo sapiens, UniProt Q12809)", "sequence (Q12809 whole entry)": "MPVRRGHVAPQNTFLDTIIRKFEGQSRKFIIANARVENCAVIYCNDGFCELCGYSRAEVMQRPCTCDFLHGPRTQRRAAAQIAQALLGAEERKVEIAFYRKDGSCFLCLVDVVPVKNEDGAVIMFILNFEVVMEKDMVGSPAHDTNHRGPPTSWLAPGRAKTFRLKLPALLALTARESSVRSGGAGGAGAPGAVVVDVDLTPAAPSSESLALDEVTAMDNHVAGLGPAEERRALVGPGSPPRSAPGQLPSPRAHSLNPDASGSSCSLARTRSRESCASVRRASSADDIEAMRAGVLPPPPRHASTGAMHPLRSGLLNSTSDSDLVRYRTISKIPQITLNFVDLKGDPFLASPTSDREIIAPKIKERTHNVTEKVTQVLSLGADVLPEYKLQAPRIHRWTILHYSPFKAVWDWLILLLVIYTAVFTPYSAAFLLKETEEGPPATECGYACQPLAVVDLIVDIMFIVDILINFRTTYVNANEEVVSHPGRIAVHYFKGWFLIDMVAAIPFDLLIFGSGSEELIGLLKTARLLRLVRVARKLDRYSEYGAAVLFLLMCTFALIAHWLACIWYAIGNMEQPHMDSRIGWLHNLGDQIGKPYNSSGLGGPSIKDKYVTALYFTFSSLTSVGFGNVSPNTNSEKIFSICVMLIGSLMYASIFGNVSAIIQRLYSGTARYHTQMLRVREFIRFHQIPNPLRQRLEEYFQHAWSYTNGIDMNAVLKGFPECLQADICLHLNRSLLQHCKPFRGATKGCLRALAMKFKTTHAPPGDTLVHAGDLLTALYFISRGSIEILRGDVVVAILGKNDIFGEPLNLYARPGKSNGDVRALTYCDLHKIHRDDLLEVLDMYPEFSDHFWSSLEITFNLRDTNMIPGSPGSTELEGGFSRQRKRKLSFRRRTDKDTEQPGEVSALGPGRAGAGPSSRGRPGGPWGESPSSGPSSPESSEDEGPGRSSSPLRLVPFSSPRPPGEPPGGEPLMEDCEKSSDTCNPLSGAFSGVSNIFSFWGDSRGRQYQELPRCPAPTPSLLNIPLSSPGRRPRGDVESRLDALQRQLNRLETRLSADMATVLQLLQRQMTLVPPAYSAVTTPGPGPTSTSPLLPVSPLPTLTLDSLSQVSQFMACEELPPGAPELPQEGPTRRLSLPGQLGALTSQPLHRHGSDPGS", "experiment": "Inhibition of human ERG by electrophysiology method"}, "[3]": {"experiment": "Oral bioavailability in Sprague-Dawley rat at 2 mg/kg", "assay_type": "ADME, organism-based", "conditions": "in vivo"}, "Cytochrome P450 2C9": {"target": "Cytochrome P450 2C9 (Homo sapiens, UniProt P11712)", "sequence (P11712 whole entry)": "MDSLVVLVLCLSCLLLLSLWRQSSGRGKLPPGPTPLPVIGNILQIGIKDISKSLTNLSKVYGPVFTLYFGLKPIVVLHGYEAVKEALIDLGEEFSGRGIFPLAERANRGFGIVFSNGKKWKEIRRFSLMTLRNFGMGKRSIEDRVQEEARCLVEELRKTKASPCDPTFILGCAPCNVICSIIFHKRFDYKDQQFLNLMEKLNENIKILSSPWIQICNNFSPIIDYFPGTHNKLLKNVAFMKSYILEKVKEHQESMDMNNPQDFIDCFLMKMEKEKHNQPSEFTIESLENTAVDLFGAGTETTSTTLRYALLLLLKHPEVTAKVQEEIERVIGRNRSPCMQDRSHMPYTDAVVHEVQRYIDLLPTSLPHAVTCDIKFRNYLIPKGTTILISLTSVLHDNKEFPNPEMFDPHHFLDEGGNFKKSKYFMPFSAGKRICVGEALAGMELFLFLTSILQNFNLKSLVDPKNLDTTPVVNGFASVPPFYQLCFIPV", "experiment": "Inhibition of CYP2C9 (unknown origin)", "assay_type": "ADME"}, "Rattus norvegicus [4]": {"test_system": "Rattus norvegicus", "experiment": "Antihypertensive activity in […] rat model assessed as change in systolic blood pressure at 10 mg/kg, po administered qd measured on day 3", "assay_type": "functional", "procedure,_shortened": "(§1)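 Spontaneously hypertensive rats were dosed orally once daily for 3 days. Systolic blood pressure change was read on day 3 relative to vehicle, with n = 5 per group.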"}, "[5]": {"target": "Somatostatin receptor type 2 (Homo sapiens, UniProt P30874)", "sequence (P30874 whole entry)": "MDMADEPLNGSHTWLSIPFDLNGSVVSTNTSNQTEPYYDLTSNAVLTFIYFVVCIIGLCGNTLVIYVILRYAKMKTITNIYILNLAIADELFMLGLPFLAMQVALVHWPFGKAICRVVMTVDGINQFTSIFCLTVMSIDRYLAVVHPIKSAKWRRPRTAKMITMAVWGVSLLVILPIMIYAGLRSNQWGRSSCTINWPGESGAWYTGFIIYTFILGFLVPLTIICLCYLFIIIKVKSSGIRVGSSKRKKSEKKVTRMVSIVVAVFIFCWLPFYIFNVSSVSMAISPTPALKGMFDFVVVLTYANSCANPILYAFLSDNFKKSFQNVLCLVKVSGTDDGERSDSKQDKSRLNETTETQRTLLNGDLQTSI", "experiment": "Inhibition of Somatostatin receptor type 2 (unknown origin) by radioligand binding assay"}, "Rattus norvegicus [6]": {"test_system": "Rattus norvegicus", "experiment": "Antihypertensive activity in […] rat model assessed as change in systolic blood pressure at 3 mg/kg, po administered qd measured on day 3", "assay_type": "functional", "procedure,_shortened": "as §1"}, "[7]": {"target": "T1, ATP-sensitive inward rectifier potassium channel 10 (Homo sapiens, UniProt P78508)", "T1 sequence (P78508 whole entry)": "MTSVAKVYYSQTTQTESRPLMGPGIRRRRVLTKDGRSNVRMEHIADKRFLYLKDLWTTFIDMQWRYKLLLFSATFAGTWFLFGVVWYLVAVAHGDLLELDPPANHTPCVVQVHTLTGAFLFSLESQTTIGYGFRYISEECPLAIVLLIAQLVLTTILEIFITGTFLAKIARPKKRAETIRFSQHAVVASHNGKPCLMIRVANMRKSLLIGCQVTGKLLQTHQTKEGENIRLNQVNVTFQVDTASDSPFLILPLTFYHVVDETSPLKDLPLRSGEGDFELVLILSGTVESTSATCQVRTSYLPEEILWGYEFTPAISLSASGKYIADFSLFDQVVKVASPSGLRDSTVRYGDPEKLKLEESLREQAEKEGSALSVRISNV", "experiment": "Inhibition of Kir4.1 (unknown origin)"}, "[8]": {"experiment": "Apparent permeability in pig LLC-PK1 cells", "assay_type": "ADME, cell-based, Sus scrofa"}, "[9]": {"target": "T2, Inward rectifier potassium channel 2 (Homo sapiens, UniProt P63252)", "T2 sequence (P63252 whole entry)": "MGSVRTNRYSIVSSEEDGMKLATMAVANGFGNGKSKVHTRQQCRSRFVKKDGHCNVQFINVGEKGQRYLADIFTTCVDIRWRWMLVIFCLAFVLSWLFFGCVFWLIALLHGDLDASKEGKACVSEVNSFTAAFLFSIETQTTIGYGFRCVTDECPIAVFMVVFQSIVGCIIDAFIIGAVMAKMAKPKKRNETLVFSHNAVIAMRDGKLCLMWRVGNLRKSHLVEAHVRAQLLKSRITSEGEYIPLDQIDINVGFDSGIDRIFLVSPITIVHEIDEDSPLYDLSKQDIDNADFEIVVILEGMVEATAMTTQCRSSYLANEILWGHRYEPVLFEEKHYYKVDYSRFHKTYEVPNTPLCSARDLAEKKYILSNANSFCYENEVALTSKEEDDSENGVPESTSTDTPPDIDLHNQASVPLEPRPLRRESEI", "experiment": "Inhibition of Kir2.1 (unknown origin)"}}}
{"smiles": "Cc1c([C@@H]2CN3CCN(C(=O)Cc4ccc(-n5cnnn5)cn4)C[C@H]3CO2)ccc(F)c1C#N", "values": [{"measurement": "fold change (FC)", "setting": "Rattus norvegicus [1]", "value": 1.8}, {"measurement": "IC50", "setting": "[2]", "value": 20.3, "unit": "µM"}, {"measurement": "bioavailability", "setting": "[3]", "value": 46, "unit": "%"}, {"measurement": "IC50", "setting": "Cytochrome P450 2C9", "value": "> 50", "unit": "µM"}, {"measurement": "Activity", "setting": "Rattus norvegicus [4]", "value": -16, "unit": "mmHg"}, {"measurement": "IC50", "setting": "[5]", "value": 4.1, "unit": "µM"}, {"measurement": "Activity", "setting": "Rattus norvegicus [6]", "value": -9, "unit": "mmHg"}, {"measurement": "IC50", "setting": "[7]", "value": "> 100", "unit": "µM"}, {"measurement": "Papp", "setting": "[8]", "value": "Permeable"}, {"measurement": "IC50", "setting": "[9]", "value": "> 100", "unit": "µM"}]}
